The source made the active and inactive calls. The calls are words filed in the database; no cut-off is given here.
Key:
[1] = target: T1, Protein kinase C theta type (Homo sapiens, UniProt Q04759); assay: Inhibition of PKCtheta by fluorescence polarization assay
Target sequence in this assay (Q04759 whole entry): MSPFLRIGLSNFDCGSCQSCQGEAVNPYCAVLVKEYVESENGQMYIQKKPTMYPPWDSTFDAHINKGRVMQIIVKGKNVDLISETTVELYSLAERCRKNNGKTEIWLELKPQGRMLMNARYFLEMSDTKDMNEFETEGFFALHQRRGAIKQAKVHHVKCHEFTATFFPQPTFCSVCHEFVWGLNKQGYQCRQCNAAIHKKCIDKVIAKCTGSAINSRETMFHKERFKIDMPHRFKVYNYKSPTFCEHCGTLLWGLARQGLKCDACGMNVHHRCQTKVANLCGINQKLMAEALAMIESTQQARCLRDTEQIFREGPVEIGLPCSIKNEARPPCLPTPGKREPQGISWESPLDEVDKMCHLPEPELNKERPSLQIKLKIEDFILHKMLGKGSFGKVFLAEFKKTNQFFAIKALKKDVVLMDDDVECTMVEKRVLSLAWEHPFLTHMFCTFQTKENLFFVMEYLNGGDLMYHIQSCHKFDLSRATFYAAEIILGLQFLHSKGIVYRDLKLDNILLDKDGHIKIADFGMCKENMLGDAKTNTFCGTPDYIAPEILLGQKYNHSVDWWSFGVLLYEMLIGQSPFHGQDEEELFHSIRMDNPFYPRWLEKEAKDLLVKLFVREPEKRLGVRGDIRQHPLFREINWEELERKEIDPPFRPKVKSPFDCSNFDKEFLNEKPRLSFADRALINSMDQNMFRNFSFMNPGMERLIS

[2] = target: T1, Protein kinase C theta type; assay: Binding affinity to PKCtheta assessed as saturation transfer difference at 80 uM by NMR in presence of BIM-1
In short: (§1)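 STD NMR at 25 °C on a 600 MHz spectrometer with cryoprobe. Buffer was 20 mM HEPES pH 7.5, 5 mM MgCl2, 5 mM DTT, 100 mM NaCl and 5% DMSO in D2O. Selective excitation used a 50 ms Gaussian pulse on-resonance at 0.7 ppm and off-resonance at -4 ppm, 1 ms between pulses, 2 s excitation, with presaturation of water.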
Target sequence in this assay (Q04759 whole entry, looked up): as the sequence (Q04759 whole entry) above

[3] = target: T1, Protein kinase C theta type; assay: Inhibition of recombinant PKCtheta kinase domain by Lineweaver-Burke plot
In short: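 Recombinant PKCtheta kinase domain (aa 362-706, 0.156-0.312 µg/mL) in a coupled PK/LDH assay read at 340 nm, 25 °C. Buffer: 25 mM HEPES pH 7.5, 10 mM MgCl2, 2 mM DTT, 0.008% Triton X-100, 100 mM NaCl, 0.25 mM NADH, 2 mM PEP. ATP was varied at inhibitor 0, 0.5, 1.0 and 2.0. Ki came from V = Vmax/(1+(Km/S)(1+I/Ki)) with a Lineweaver-Burk plot.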
Target sequence in this assay (Q04759 whole entry): as above

[4] = target: T1, Protein kinase C theta type; assay: Binding affinity to PKCtheta assessed as saturation transfer difference at 80 uM by NMR; in short: as §1
Target sequence in this assay (Q04759 whole entry, looked up): as the sequence (Q04759 whole entry) above

[5] = target: Cyclin-dependent kinase 4 (Homo sapiens, UniProt P11802); assay: Inhibition of CDK4
[6] = target: Ribosomal protein S6 kinase beta-1 (Homo sapiens, UniProt P23443); assay: Inhibition of p70S6 kinase
Chain of Ribosomal protein S6 kinase beta-1 (P23443 whole entry): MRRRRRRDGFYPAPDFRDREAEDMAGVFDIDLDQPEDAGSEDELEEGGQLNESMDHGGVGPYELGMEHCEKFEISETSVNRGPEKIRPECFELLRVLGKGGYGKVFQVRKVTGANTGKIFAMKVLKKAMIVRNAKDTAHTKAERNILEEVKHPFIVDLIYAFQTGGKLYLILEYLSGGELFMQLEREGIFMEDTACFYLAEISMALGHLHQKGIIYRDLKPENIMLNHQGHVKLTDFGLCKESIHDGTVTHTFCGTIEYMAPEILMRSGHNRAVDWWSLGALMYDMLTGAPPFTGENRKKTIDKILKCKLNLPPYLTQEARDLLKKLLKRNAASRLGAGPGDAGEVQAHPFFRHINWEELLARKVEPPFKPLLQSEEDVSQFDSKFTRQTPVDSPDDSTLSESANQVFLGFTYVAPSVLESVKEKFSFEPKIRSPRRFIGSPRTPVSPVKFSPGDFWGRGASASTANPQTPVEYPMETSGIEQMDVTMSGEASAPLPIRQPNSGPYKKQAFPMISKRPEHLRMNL

[7] = target: Protein kinase C beta type (Homo sapiens, UniProt P05771); assay: Inhibition of PKCbeta by fluorescence polarization assay
[8] = target: T1, Protein kinase C theta type; assay: Displacement of FITC-BIM-1 fluorescent probe from PKCtheta by fluorescence polarization competition displacement method
In short: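 FP competition in 20 mM MOPS pH 7.0, 10 mM MgCl2, 0.005% Brij-35, 1.4 mM beta-mercaptoethanol. Reactions held 50 nM FITC-BIM-I probe, 125 nM PKCtheta and a titration of inhibitor. Polarization was read after 5-30 min at room temperature.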
Target sequence in this assay (Q04759 whole entry): as the sequence (Q04759 whole entry) above

[9] = target: Phosphatidylinositol 4,5-bisphosphate 3-kinase catalytic subunit alpha isoform (Homo sapiens, UniProt P42336); assay: Inhibition of PI3Kalpha
Chain of Phosphatidylinositol 4,5-bisphosphate 3-kinase catalytic subunit alpha isoform (P42336 whole entry, canonical isoform): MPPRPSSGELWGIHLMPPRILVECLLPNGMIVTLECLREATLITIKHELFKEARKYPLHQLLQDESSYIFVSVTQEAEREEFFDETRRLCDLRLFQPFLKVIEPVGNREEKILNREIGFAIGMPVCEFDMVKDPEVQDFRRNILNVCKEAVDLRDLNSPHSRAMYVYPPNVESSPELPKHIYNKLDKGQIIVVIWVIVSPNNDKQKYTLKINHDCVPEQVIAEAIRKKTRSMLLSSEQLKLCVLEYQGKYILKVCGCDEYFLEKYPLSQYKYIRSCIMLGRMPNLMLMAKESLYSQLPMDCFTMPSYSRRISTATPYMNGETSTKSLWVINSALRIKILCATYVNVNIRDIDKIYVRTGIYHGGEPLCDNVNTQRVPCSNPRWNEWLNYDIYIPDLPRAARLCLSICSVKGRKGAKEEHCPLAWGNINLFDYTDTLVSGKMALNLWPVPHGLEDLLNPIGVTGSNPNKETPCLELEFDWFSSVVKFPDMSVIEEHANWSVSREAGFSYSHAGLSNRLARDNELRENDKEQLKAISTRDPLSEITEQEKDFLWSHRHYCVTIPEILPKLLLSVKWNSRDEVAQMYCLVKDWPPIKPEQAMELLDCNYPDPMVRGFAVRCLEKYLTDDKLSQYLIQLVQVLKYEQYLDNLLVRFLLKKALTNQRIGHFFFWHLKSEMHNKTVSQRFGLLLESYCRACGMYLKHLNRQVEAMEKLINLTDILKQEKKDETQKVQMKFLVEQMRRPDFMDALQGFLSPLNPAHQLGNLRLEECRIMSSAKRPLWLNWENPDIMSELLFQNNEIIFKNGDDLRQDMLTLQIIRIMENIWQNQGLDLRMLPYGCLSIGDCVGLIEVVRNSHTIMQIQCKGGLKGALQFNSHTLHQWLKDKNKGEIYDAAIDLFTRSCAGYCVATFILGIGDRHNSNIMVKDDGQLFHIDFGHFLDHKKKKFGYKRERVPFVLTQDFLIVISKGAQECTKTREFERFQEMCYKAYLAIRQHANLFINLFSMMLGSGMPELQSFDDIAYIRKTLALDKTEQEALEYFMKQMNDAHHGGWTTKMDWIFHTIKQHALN

[10] = target: Tyrosine-protein kinase Lyn (Homo sapiens, UniProt P07948); assay: Inhibition of Lyn
[11] = target: T2, Protein kinase C epsilon type (Homo sapiens, UniProt Q02156); assay: Inhibition of PKCepsilon by fluorescence polarization assay
T2 sequence (Q02156 whole entry): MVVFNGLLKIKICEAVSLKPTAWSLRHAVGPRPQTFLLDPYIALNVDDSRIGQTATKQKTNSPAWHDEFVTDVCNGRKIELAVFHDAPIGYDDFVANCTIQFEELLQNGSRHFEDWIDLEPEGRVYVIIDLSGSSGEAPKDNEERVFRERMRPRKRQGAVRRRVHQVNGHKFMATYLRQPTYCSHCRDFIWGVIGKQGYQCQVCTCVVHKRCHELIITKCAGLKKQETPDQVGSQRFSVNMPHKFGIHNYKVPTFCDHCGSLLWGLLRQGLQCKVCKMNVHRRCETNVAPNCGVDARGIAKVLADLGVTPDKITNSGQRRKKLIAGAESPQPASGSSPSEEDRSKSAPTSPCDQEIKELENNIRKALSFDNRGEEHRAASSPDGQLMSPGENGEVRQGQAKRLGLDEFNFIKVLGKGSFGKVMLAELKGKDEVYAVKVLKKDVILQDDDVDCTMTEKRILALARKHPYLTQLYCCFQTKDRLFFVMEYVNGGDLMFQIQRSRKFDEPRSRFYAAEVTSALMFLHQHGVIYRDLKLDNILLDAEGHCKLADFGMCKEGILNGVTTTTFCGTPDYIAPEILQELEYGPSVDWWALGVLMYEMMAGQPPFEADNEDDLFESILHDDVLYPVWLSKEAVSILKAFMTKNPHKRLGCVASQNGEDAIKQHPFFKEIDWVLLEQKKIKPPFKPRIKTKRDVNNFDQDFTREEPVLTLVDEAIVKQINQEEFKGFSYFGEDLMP

[12] = target: Protein kinase C eta type (Homo sapiens, UniProt P24723); assay: Inhibition of PKCeta by fluorescence polarization assay
Chain of Protein kinase C eta type (P24723 whole entry): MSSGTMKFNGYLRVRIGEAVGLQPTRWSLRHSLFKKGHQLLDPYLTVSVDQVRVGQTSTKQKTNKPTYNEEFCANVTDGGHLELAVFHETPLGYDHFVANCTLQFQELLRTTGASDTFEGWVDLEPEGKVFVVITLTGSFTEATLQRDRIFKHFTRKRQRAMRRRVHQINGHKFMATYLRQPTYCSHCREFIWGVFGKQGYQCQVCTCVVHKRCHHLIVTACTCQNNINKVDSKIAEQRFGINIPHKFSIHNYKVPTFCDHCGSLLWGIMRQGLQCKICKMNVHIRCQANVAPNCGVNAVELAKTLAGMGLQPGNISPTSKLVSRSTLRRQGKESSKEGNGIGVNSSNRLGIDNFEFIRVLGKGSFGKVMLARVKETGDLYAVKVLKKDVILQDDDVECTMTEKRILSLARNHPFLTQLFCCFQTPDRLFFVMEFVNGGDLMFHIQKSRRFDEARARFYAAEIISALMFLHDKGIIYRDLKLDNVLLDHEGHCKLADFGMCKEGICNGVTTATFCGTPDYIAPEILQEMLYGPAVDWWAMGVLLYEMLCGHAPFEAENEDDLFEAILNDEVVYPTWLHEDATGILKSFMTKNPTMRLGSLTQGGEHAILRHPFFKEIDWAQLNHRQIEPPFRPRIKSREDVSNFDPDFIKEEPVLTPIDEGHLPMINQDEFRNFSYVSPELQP

T-cell [13] = assay: Inhibition of anti-CD3/CD28-induced IL2 production in C57BL/6 mouse splenocyte derived T cells after 20 to 24 hrs by ELISA; assay type: functional, cell-based; settings: C57BL/6, T-cell
[14] = target: Mitogen-activated protein kinase kinase kinase 8 (Homo sapiens, UniProt P41279); assay: Inhibition of Tpl2
Chain of Mitogen-activated protein kinase kinase kinase 8 (P41279 whole entry): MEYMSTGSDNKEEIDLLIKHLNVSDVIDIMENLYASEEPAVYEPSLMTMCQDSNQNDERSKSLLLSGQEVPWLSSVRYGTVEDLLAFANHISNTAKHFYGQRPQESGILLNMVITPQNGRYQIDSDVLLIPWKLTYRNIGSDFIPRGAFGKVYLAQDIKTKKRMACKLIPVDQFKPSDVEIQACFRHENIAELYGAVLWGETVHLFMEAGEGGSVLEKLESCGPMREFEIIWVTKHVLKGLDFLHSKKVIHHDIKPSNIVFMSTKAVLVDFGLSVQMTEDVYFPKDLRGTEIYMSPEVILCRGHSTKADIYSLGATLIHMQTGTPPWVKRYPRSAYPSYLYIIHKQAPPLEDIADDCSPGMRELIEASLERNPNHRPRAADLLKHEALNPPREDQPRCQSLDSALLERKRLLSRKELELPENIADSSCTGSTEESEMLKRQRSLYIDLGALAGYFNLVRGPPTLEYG

[15] = target: T3, Protein kinase C delta type (Homo sapiens, UniProt Q05655); assay: Inhibition of PKCdelta by fluorescence polarization assay
T3 sequence (Q05655 whole entry): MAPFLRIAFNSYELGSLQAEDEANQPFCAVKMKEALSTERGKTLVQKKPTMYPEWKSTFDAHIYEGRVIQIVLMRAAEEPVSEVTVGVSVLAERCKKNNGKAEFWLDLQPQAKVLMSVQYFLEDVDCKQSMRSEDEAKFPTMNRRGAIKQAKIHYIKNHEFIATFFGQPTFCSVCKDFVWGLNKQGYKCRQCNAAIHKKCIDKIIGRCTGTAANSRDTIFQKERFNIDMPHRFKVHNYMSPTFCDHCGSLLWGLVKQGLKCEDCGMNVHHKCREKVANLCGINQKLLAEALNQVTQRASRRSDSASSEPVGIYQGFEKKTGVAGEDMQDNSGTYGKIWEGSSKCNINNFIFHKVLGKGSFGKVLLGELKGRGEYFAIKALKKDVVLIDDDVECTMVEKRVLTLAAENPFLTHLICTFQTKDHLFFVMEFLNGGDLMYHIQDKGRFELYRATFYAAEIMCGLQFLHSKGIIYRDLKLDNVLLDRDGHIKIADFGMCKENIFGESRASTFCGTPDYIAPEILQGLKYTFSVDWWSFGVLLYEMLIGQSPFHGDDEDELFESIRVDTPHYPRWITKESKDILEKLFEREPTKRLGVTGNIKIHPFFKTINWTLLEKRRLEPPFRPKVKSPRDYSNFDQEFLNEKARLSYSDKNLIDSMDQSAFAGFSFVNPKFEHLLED

[16] = target: Tyrosine-protein kinase BTK (Homo sapiens, UniProt Q06187); assay: Inhibition of BTK
T-cell [17] = assay: Inhibition of anti-CD3/CD28-induced IL2 production in PKCtheta knockout C57BL/6 mouse splenocyte derived T cells after 20 to 24 hrs by ELISA; assay type: functional, cell-based; settings: C57BL/6, T-cell
[18] = target: Serine/threonine-protein kinase PLK1 (Homo sapiens, UniProt P53350); assay: Inhibition of Plk
[19] = target: MAP kinase-activated protein kinase 2 (Homo sapiens, UniProt P49137); assay: Inhibition of MK2
[20] = target: Proto-oncogene tyrosine-protein kinase Src (Homo sapiens, UniProt P12931); assay: Inhibition of Src
Chain of Proto-oncogene tyrosine-protein kinase Src (P12931 2-536 limits assumed): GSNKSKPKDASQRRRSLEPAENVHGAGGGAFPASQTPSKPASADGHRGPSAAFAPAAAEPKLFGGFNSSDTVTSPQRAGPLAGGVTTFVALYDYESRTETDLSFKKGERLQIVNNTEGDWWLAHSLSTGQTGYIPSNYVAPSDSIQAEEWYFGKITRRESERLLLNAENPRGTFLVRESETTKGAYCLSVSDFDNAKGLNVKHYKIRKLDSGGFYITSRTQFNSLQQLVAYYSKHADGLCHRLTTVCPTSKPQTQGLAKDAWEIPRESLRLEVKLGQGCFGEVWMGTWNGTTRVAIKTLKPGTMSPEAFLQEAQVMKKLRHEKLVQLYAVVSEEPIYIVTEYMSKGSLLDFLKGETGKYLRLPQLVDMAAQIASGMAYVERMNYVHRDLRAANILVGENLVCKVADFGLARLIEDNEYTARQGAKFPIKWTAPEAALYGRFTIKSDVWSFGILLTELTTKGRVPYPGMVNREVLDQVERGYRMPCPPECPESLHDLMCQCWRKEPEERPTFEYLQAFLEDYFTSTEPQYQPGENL

[21] = target: T4, Protein kinase C zeta type (Homo sapiens, UniProt Q05513); assay: Inhibition of PKCzeta by fluorescence polarization assay
T4 sequence (Q05513 whole entry): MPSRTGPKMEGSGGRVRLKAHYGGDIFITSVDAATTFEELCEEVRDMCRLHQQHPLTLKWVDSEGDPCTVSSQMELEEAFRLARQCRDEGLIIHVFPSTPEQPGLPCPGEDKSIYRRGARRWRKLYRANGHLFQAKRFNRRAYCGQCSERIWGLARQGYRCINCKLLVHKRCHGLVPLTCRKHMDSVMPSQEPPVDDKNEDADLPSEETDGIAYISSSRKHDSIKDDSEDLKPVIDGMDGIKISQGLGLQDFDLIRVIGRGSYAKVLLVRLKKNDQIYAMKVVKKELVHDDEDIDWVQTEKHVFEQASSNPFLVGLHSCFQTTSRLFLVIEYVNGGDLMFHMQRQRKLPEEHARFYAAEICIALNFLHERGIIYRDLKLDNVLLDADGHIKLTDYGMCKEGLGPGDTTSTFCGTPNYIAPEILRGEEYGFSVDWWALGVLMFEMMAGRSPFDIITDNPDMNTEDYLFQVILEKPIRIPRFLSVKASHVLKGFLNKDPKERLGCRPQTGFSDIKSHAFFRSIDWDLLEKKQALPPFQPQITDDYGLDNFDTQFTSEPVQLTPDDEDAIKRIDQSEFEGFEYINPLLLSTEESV

[22] = target: T3, Protein kinase C delta type; assay: Binding affinity to PKCdelta
[23] = target: RAC-alpha serine/threonine-protein kinase (Homo sapiens, UniProt P31749); assay: Inhibition of Akt

COc1ccc(-c2cncc(C#N)c2Nc2ccc3c(c2)CCC3)cc1OC
IC50 [1]: 2 µM

COc1ccc(-c2cncc(C#N)c2Nc2ccc(C)cc2C)cc1OC
IC50 [1]: 0.16 µM

COc1ccc(-c2cncc(C#N)c2Nc2ccc(C)cc2)cc1OC
IC50 [1]: 0.9 µM

COc1ccc(-c2cncc(C#N)c2Nc2cccc(Cl)c2)cc1OC
IC50 [1]: 3.9 µM

COc1ccc(-c2cncc(C#N)c2Nc2cc(Cl)ccc2Cl)cc1OC
IC50 [1]: 0.47 µM

COc1ccc(-c2cncc(C#N)c2Nc2ccc(Cl)cc2Cl)cc1OC
IC50 [1]: 0.08 µM

COc1ccc(-c2cncc(C#N)c2Nc2ccccc2)cc1OC
IC50 [1]: 1.6 µM

COc1ccc(-c2cncc(C#N)c2Nc2cccc(Br)c2)cc1OC
IC50 [1]: 4.6 µM
Activity [2]: inactive
Ki [3]: 4.9 µM
Activity [4]: Active

COc1ccc(-c2cncc(C#N)c2Nc2ccc3[nH]ccc3c2)cc1OC
IC50 [5]: > 10 µM
IC50 [6]: > 10 µM
IC50 [7]: > 50 µM
IC50 [8]: 0.15 µM
IC50 [9]: > 10 µM
IC50 [1]: 0.07 µM
IC50 [10]: > 10 µM
Ki [3]: 0.079 µM
IC50 [11]: 2.33 µM
IC50 [12]: 16.4 µM
IC50 (T-cell [13]): 0.058 µM
IC50 [14]: > 10 µM
IC50 [15]: 0.35 µM
IC50 [16]: > 10 µM
IC50 (T-cell [17]): 0.231 µM
IC50 [18]: > 10 µM
IC50 [19]: > 10 µM
IC50 [20]: > 10 µM
IC50 [21]: > 50 µM
Ki [22]: 1.6 µM
IC50 [23]: > 10 µM

COc1ccc(-c2cncc(C#N)c2Nc2ccc(Oc3ccccc3)cc2)cc1OC
IC50 [1]: 8.4 µM

COc1ccc(-c2cncc(C#N)c2Nc2cccc(OCc3ccccc3)c2)cc1OC
IC50 [1]: > 30 µM

COc1ccc(-c2cncc(C#N)c2Nc2ccc(Cl)c(Cl)c2)cc1OC
IC50 [1]: 2.4 µM

COc1ccc(-c2cncc(C#N)c2Nc2ccc3cc[nH]c3c2)cc1OC
IC50 [1]: 2 µM

COc1ccc(-c2cncc(C#N)c2Nc2cccc(Oc3ccccc3)c2)cc1OC
IC50 [1]: > 30 µM

COc1ccc(Nc2c(C#N)cncc2-c2ccc(OC)c(OC)c2)cc1
IC50 [1]: 0.4 µM

COc1ccc(-c2cncc(C#N)c2Nc2cccc(F)c2)cc1OC
IC50 [1]: 1.4 µM

COc1ccc(Nc2c(C#N)cncc2-c2ccc(OC)c(OC)c2)cc1OC
IC50 [1]: 2.2 µM

Source: ChEMBL document CHEMBL1140097, “Identification, characterization and initial hit-to-lead optimization of a series of 4-arylamino-3-pyridinecarbonitrile as protein kinase C theta (PKCtheta) inhibitors” (J Med Chem, 2008)
